Data set [1] in a line: Cytotoxicity against imatinib-resistant human KBM5 cells harboring Bcr-Abl T315I mutant after 72 hrs by MTS assay. The format is functional, cell-based. To be noted: KBM5, 72 h. Put shortly:
(§1)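 KBM5 (wild-type p210 Bcr-Abl) or KBM5-T315I cells in IMDM + 10% heat-inactivated FCS. The T315I subline was kept in 1 µM imatinib, removed 2–3 days before assay. Cells incubated 72 h with increasing concentrations. Viability by MTS at 490 nm, as percent of control; IC50 from dose–response curves.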

For data set [2], the system named is KBM5. The data set can be described thus: Cytotoxicity against human KBM5 cells harboring wild type Bcr-Abl at 0.001 to 17 uM after 72 hrs by MTS assay. The format is functional, cell-based. Put shortly:
as §1
In general terms: Tetrazolium dyes change colour on reduction, which living cells bring about.

Data set [3] in a line: Cytotoxicity against human KBM5 cells harboring wild type Bcr-Abl after 72 hrs by MTS assay. It counts as functional, cell-based. To be noted: KBM5, 72 h. In short, it runs like this: as §1
Data set [4] in a line: Aqueous solubility in water. The format is physicochemical. To be noted: buffer.
Data set [5] concerns KBM5. The data set can be described thus: Cytotoxicity against imatinib-resistant human KBM5 cells harboring Bcr-Abl T315I mutant at 0.001 to 17 uM after 72 hrs by MTS assay. The format is functional, cell-based. Put shortly: as §1
The test system of the next data set is MEF. Description: Cytotoxicity against MEF after 72 hrs by MTS assay. The format is cell-based. To be noted: Mus musculus. In short, it runs like this:
(§2)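 MEF and NHFB fibroblasts cultured in DMEM + 10% FCS. Exposed to increasing concentrations for 72 h. Viability by MTS reagent, optical density at 490 nm.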

Data set [6] in a line: Cytotoxicity against imatinib-resistant mouse 32D cells harboring Bcr-Abl T315I mutant after 72 hrs by MTS assay. The format is functional, cell-based. Put shortly:
(§3)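 32D myeloid cells stably expressing wild-type or T315I Bcr-Abl, maintained in RPMI 1640 + 10% FBS. Treated with increasing concentrations for 72 h. Viability by MTS, optical density at 490 nm.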

Data set [7] is described as follows: Cytotoxicity against NHFB after 72 hrs by MTS assay. Also noted: species or system Homo sapiens. Put shortly: as §2
Data set [8] can be described thus: Cytotoxicity against mouse 32D cells harboring wild type Bcr-Abl after 72 hrs by MTS assay. The format is functional, cell-based. In short, it runs like this:
as §3

pIC50: −log10 of the molar value. Calls of active or inactive are those of the source. The calls are words filed in the database; no cut-off is given here.

Our source for the IC50, Activity and solubility values is ChEMBL document CHEMBL1157578, “Design, synthesis, and biological evaluation of novel water-soluble triptolide derivatives: Antineoplastic activity against imatinib-resistant CML cells bearing T315I mutant Bcr-Abl” (Bioorg Med Chem, 2010).

Broadly, the pIC50 is the negative decadic logarithm of the IC50, by convention in mol/L. The low end stands for a large IC50, the high end for a small IC50. `CC(C)[C@]12O[C@H]1[C@@H]1O[C@@]13[C@H]1CCC4=C(COC4=O)[C@@H]1C[C@@H]1O[C@@]13[C@@H]2OC(=O)CNCCN`: the figures for the pIC50 in data set [1] and in data set [3] were 6.02 and 6.11, respectively. Further, the outcome in the data set with KBM5 [2] and in the data set with KBM5 [5] was Active. For the same compound, the solubility entry in [4] is given as “Soluble”.

Take `CC(C)[C@]12O[C@H]1[C@@H]1O[C@@]13[C@H]1CCC4=C(COC4=O)[C@@H]1C[C@@H]1O[C@@]13[C@@H]2OC(=O)CCl`: the outcome with KBM5 [2] and in the data set on KBM5 [5] was Active.

Turning to `CC(C)[C@]12O[C@H]1[C@@H]1O[C@@]13[C@H]1CCC4=C(COC4=O)[C@@H]1C[C@@H]1O[C@@]13[C@@H]2OC(=O)CN`, the pIC50 was 4.95 in the data set with MEF; 7.93 in data set [1]; 7.36 in [6]; 4.94 in [7]; 7.30 in data set [8]; 7.72 in data set [3].

On to `CC(C)[C@]12O[C@H]1[C@@H]1O[C@@]13[C@H]1CCC4=C(COC4=O)[C@@H]1C[C@@H]1O[C@@]13[C@@H]2OC(=O)CN(CCO)CCO`, for which the negative-log IC50 (pIC50) in data set [1] is 5.81; in data set [3], 5.55. Besides, the outcome in the data set on KBM5 [2] and in the data set with KBM5 [5] was inactive.

For the compound `CC(C)[C@]12O[C@H]1[C@@H]1O[C@@]13[C@H]1CCC4=C(COC4=O)[C@@H]1C[C@@H]1O[C@@]13[C@@H]2OC(=O)CNc1nccc(-c2cccnc2)n1`, the negative-log IC50 (pIC50) in [1] was 6.67; in [3] it was 6.53. For the same compound, the result in the data set with KBM5 [2] and in the data set on KBM5 [5] was Active. Further, in data set [4], the solubility result is “Soluble”.

Regarding `CC(C)[C@]12O[C@H]1[C@@H]1O[C@@]13[C@H]1CCC4=C(COC4=O)[C@@H]1C[C@@H]1O[C@@]13[C@@H]2OC(=O)CNc1ccc(Cl)cc1`, the results for the pIC50 in data set [1] and in [3] were 6.13 and 5.30, respectively. For the same compound, the outcome with KBM5 [2] and in the data set with KBM5 [5] was inactive.

For `CCCCCCCCCCCCNCC(=O)O[C@@H]1[C@@]2(C(C)C)O[C@H]2[C@@H]2O[C@@]23[C@H]2CCC4=C(COC4=O)[C@@H]2C[C@@H]2O[C@]213`, the negative-log IC50 (pIC50) is 5.98 in data set [1] and 5.27 in data set [3]. The result in the data set with KBM5 [2] and in the data set on KBM5 [5] was inactive.

Turning to `CCN(CC)CC(=O)O[C@@H]1[C@@]2(C(C)C)O[C@H]2[C@@H]2O[C@@]23[C@H]2CCC4=C(COC4=O)[C@@H]2C[C@@H]2O[C@]213`, the result in the data set on KBM5 [2] and in the data set with KBM5 [5] was Active. Also, the pIC50 in [3] was 7.11. In addition, the solubility result in data set [4] is on record as “Soluble”.

Consider `CNCC(=O)O[C@@H]1[C@@]2(C(C)C)O[C@H]2[C@@H]2O[C@@]23[C@H]2CCC4=C(COC4=O)[C@@H]2C[C@@H]2O[C@]213`, for which the pIC50 in data set [1] was 6.51; in [3], 6.46. The outcome in the data set with KBM5 [2] and in the data set on KBM5 [5] was Active. Also, the solubility result in data set [4] is recorded as “Soluble”.

Turning to `COC(=O)[C@H](C)NCC(=O)O[C@@H]1[C@@]2(C(C)C)O[C@H]2[C@@H]2O[C@@]23[C@H]2CCC4=C(COC4=O)[C@@H]2C[C@@H]2O[C@]213`, the negative-log IC50 (pIC50) is 7.85 in [1] and 7.73 in data set [3]. Moreover, the result with KBM5 [2] and with KBM5 [5] was Active. For the same compound, in data set [4], the solubility entry was “Soluble”.

Regarding `CC(C)[C@]12O[C@H]1[C@@H]1O[C@]13[C@]1(O[C@H]1C[C@H]1C4=C(CC[C@@]13C)C(=O)OC4)[C@@H]2O` [TRIPTOLIDE], the negative logarithm of the IC50 (pIC50) was 5.04 in the data set with MEF; 8.08 in [1]; 7.47 in data set [6]; 5.06 in data set [7]; 7.49 in [8]; 7.99 in [3]. Also, the result in the data set with KBM5 [2] and in the data set with KBM5 [5] was Active. Besides, the solubility result in data set [4] was “Insoluble”.

With `CC(C)[C@]12O[C@H]1[C@@H]1O[C@@]13[C@H]1CCC4=C(COC4=O)[C@@H]1C[C@@H]1O[C@@]13[C@@H]2OC(=O)CN1CCNCC1`, the negative logarithm of the IC50 (pIC50) in data set [1] is 6.26; in data set [3], 6.30. In addition, the result in the data set with KBM5 [2] and in the data set with KBM5 [5] was Active. Moreover, the solubility entry in [4] is on record as “Soluble”.
